Experiment [1] relates to Pseudomonas aeruginosa. As to the kind of experiment: Antibacterial activity against Pseudomonas aeruginosa IAM 1275 by two fold dilution method. The format is functional.
Experiment [2] deals with Escherichia coli. The experiment can be described thus: Antibacterial activity against Escherichia coli IAM 1268 by two fold dilution method. It is filed as functional.
For another experiment, the system named is CCRF S-180. As to the kind of experiment: Cytotoxicity against mouse S180 cells by MTT assay. It is filed as functional, cell-based.
For experiment [3], the system named is Staphylococcus aureus. The experiment can be described thus: Antibacterial activity against Staphylococcus aureus IAM 1011 by two fold dilution method. The format is functional.
The test system of experiment [4] is Staphylococcus aureus. As to the kind of experiment: Antibacterial activity against Staphylococcus aureus IAM 1011 at 10 ug/disk after 18 hrs by agar overlay method. The format is functional, organism-based. In outline: (§1)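 Agar overlay: bacteria grown in nutrient broth (50-100 µL) mixed into 3 mL melted 0.7% soft nutrient agar at 40 °C, poured over 20 mL 1.5% nutrient agar plates; 10 µL sample deposited on solidified agar; inhibition zone diameter read after 18 h at 37 °C. Methanol as solvent control.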

Experiment [5] has as its system Bacillus cereus. As to the kind of experiment: Antibacterial activity against Bacillus cereus IAM 1069 at 10 ug/disk after 18 hrs by agar overlay method. It is filed as functional, organism-based. Summed up: as §1
In experiment [6] the test system is Bacillus cereus. The experiment can be described thus: Antibacterial activity against Bacillus cereus IAM 1069 by two fold dilution method. It is filed as functional.
The test system of experiment [7] is Pseudomonas aeruginosa. As to the kind of experiment: Antibacterial activity against Pseudomonas aeruginosa IAM 1275 at 10 ug/disk after 18 hrs by agar overlay method. It is filed as functional, organism-based. Summed up:
as §1

Experiment [8] has as its system Escherichia coli. The experiment can be described thus: Antibacterial activity against Escherichia coli IAM 1268 at 10 ug/disk after 18 hrs by agar overlay method. It is filed as functional, organism-based. Summed up:
as §1

Data on two compounds can be found in ChEMBL document CHEMBL1148141, “New labdene iterpenes from Eupatorium glutinosum” (2002).

SMILES strings stand for the structures. ≈ marks a conversion by molar mass, not a printed value. Calls of active or inactive are those of the source.

As a reminder, the MIC is the smallest concentration in the dilution series that meets the test's criterion for growth inhibition. A low value points to inhibition by little substance. Consider `CC(CCO)CC[C@@H]1C(C(=O)O)=CC[C@@H]2C(C)(C)[C@H](O[C@@H]3O[C@H](CO)[C@@H](O)[C@H](O)[C@H]3O)CC[C@@]12C` (some centres not stated), for which the MIC against Pseudomonas aeruginosa [1] turned out to be 256 µg/mL (≈ 511 µM); against Escherichia coli [2] it was 128 µg/mL (≈ 256 µM). For the same compound, in the experiment on CCRF S-180, the result was inactive.

For `CC(CCO)CC[C@@H]1C(C(=O)O)=CC[C@@H]2C(C)(C)[C@H](O)CC[C@@]12C` (some centres not stated), the minimum inhibitory concentration (MIC) worked out at 256 µg/mL (≈ 756 µM) in the experiment with Staphylococcus aureus [3], 64 µg/mL (≈ 189 µM) in the experiment on Pseudomonas aeruginosa [1], 128 µg/mL (≈ 378 µM) against Escherichia coli [2] and 128 µg/mL (≈ 378 µM) in the experiment with Bacillus cereus [6]. The outcome in the experiment with Staphylococcus aureus [4], in the experiment with Bacillus cereus [5], in the experiment with Pseudomonas aeruginosa [7] and in the experiment with Escherichia coli [8] was Active. Besides, the result with CCRF S-180 was inactive.
